Bioassay records from PubChem BioAssay.
Shown are actives, neighbours in structure and some others; about 3.1% of the full set was active somewhere.
VIM-2 inh: blocks Pseudomonas aeruginosa VIM-2 metallo-beta-lactamase | purified VIM-2, nitrocefin hydrolysis, epi-absorbance fluorescence | inhibition, % at 5.6 µM | 290,000 tested, 0.89% active | AID 1527;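 active means inhibition above the mean of all tested compounds plus 3 SD, cutoff set per screening run, cut at about 7.5% in these data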;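 further: red hydrolysis product quenches plate fluorescence so inhibitors raise well fluorescence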
SUMO HTRF inh: inhibitors of human SUMOylation (UBC9); inhibition, % at 35 µM; HTRF SUMOylation assay, SAE1/SAE2 + UBC9, in vitro; AID 2006; P63279; 290,000 tested, 0.36% active; in the data active means inhibition above about 50%, passing the limit was not always enough; inconclusive means no clear call, values can overlap the other calls
Target sequence (P63279 whole entry, looked up): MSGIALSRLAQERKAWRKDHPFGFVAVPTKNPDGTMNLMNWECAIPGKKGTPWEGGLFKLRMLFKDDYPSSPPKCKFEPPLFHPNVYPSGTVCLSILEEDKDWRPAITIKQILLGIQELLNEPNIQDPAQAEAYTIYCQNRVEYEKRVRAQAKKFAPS
IMP-1 inh: blocks Pseudomonas aeruginosa IMP-1 metallo-beta-lactamase | purified IMP-1, nitrocefin hydrolysis, epi-absorbance fluorescence | inhibition, % at 5.6 µM | 290,000 tested, 0.45% active;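 active means inhibition above the mean plus 3 SD of all compounds in the same screening run, cut at about 4.5% in these data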
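system = purified recombinant IMP-1 beta-lactamase | amount = 0.2 nM IMP-1, as dispensed | medium = HEPES buffer pH 7.1 with ZnSO4 and Brij 35 | times = 25 °C, 15 min preincubation, 25 min reaction | detection = plate fluorescence quenching by hydrolysis product, ex 480/em 530 nm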
PHOSPHO1 inh: PHOSPHO1 (human) inhibition | 290,000 tested, 1.1% active | Q8TCT1 | recombinant PHOSPHO1, absorbance phosphatase assay | inhibition, % at 13.3 µM | AID 1565; in the data active means inhibition above about 60%
Target sequence (Q8TCT1 whole entry, looked up): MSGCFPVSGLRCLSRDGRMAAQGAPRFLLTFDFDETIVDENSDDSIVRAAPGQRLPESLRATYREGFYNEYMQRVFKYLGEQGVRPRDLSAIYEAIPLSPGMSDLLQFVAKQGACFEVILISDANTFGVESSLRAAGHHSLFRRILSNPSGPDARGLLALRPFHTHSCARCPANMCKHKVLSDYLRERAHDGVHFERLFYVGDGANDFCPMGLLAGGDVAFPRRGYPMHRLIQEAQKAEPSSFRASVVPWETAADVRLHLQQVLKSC
HCV NS3 hel inh: inhibitors of Hepatitis C virus NS3 helicase; NS3 helicase DNA unwinding, Cy5 molecular beacon fluorescence; inhibition, % at 10.9 µM; 290,000 tested, 0.56% active;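 active means inhibition above the mean of all tested compounds plus 3 SD, set per campaign, cut at about 35% in these data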
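System: HCV NS3 helicase fragment; control set: DMSO and thioflavine S; technique: Cy5 fluorescence at 0 and 60 min, beacon hairpin quenching; reagent: beacon DNA duplex substrate plus ATP; replicates: singlicate; schedule: 1 h reaction at 25 °C, ATP-initiated; medium: MOPS buffer pH 6.5 with MgCl2, DTT, Tween20, BSA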
HCV core dimer: HCV core protein dimerization inhibition; TR-FRET GST/Flag-core106 dimerization, 1536-well; inhibition, % at 5 µM; 300,000 tested, 0.33% active; AID 1899;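 active means inhibition above the mean of all tested compounds plus 3 SD, set per screening campaign, cut at about 45% in these data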
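Material: Tagged HCV core106 pair (GST and Flag) | Amount: GST-core106 13.5 nM, Flag-core106 17 nM | Medium: KF-containing HEPES buffer, pH 7.45, DTT, CHAPS, BSA | Reagent: Eu donor and XL665 acceptor anti-tag antibodies | Schedule: 4 h at 22.5 °C | Technique: Time-resolved FRET, ex 340 nm, em 617 and 671 nm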
Of the large screens only hits and unclear results are named; the others gave an inactive call.

Cc1ccc(N(CC(=O)NCc2ccc(F)cc2)S(=O)(=O)c2c(C)nn(C)c2C)cc1	PHOSPHO1 inh 62
CNC[C@@H](C)NC[C@@H](Cc1ccccc1)NCCc1ccccc1	VIM-2 inh 12
CSCC[C@H](NC(=O)OC(C)(C)C)c1nnc(SCc2cccc(F)c2)o1	PHOSPHO1 inh 73.8
O=C(Nc1nccs1)c1cccc(N2C(=O)c3cccc4c([N+](=O)[O-])ccc(c34)C2=O)c1	PHOSPHO1 inh 78
N#Cc1c2n(c3c(=S)nc[nH]c13)CCCCC2	PHOSPHO1 inh 96
N#CCSc1nc2ccccc2c(=O)n1CC1CCCC1	none
COc1cccc2c1cc1c(=O)n(CC(=O)NCCCN3CCCCC3)nc(C)n12	VIM-2 inh 9.2
COC(=O)C1=C(CS(=O)(=O)c2cc(OC)ccc2OC)NC(=O)NC1c1ccc(O)c(OC)c1 (stereo unspecified)	none
O=C(O)c1cc(Cl)c2c(c1)[C@@H]1C=CC[C@@H]1[C@H](c1ccc(S(=O)(=O)N3CCOCC3)cc1)N2	IMP-1 inh 11
O=C(CSc1nc2ccccc2n1CC(=O)N1CCOCC1)N1CCCC1	none
C=CCN1C(=O)C2(NNc3ccccc3O2)c2ccccc21 (stereo unspecified)	PHOSPHO1 inh 87
Cc1cccc(NC(=O)c2ccc3c(c2)C(=O)N(Cc2cccnc2)C3=O)c1C	none
CN(CC(=O)Nc1ccccc1Cl)C(=O)COC(=O)c1nc(Cl)c(Cl)c(Cl)c1Cl	none
CC(C)Cn1c(C23CC4CC(CC(C4)C2)C3)n[nH]c1=S	none (no result: PHOSPHO1 inh)
Cc1c(C(=O)NNC(=S)NCc2ccc(Cl)cc2)oc2ccccc12	none
Cc1ccc(N=Cc2sc(O)c3ccccc23)c(C)c1	IMP-1 inh 28
O=C(c1cc2nc(-c3ccccc3)cc(C(F)(F)F)n2n1)N1CCN2CCCC2C1 (stereo unspecified)	VIM-2 inh 9.1
CCC(C(=O)OC(C)C(=O)Nc1ccc(Cl)cn1)c1ccccc1 (stereo unspecified)	none
COC(=O)c1ccc(NC(=O)CSC2=NC(=O)C(c3ccccc3)C(=O)N2)cc1 (stereo unspecified)	none
Cc1ccc(C(=O)O)cc1N1C(=O)c2cccc3c([N+](=O)[O-])ccc(c23)C1=O	IMP-1 inh 6.1
Cc1cc(/C=C2\SC(=Nc3ccccc3)NC2=O)c(C)n1-c1ccc(S(N)(=O)=O)cc1	HCV core dimer 63
O=C1c2ccccc2C(=O)N1c1cccc(-c2csc(Nc3ccc4c(c3)OCO4)n2)c1	HCV core dimer 49
CC(=O)NNC(=O)c1csc(-c2csc(C)n2)n1	none
CN(C)c1ccc(C(=O)N2CCCC(N3CCN(Cc4ccc5c(c4)OCO5)CC3)C2)cc1 (stereo unspecified)	none (no result: HCV core dimer)
O=C(N/N=C/C=C/c1ccccc1[N+](=O)[O-])c1cccs1	none
CC(C)(CC(=O)O)CC(=O)NNc1ncccc1C#N	none
COc1ccc(/C=N/N2C(=O)C3C4C=CC(CC4)C3C2=O)c(OC)c1 (stereo unspecified)	none
N#CC1=C(N)Oc2c(ccc3ccccc23)C1c1ccsc1 (stereo unspecified)	HCV core dimer 70.8
C=CCOc1c(Br)cc(/C=C2/NC(=S)N(C(C)=O)C2=O)cc1OC	none
Cc1ccccc1OC(=O)n1c(=S)oc2cc(Cl)ccc21	PHOSPHO1 inh 102.7
O=C(c1ccc(Cl)cc1)c1oc2ccccc2c1CS(=O)c1ccc(Cl)cc1 (stereo unspecified)	PHOSPHO1 inh 107
CCN(CC)CCCNC(=O)c1cc(Cl)c(NC(=O)C2=C(C)OCCS2)cc1OC	VIM-2 inh 11
COCCCn1c(-c2ccco2)nc2ccccc2c1=O	none
O=C(O)CCCCCNC(=O)OCC1c2ccccc2-c2ccccc21	none
Cc1ccc(-c2nc3ccccc3s2)cc1NC(=S)NC(=O)/C=C/c1ccco1	HCV core dimer 52
COCCCn1c(C(=O)N2CCOCC2)cc2c(=O)n3ccccc3nc21	SUMO HTRF inh 52, IMP-1 inh 42
CCCC(=O)NC(c1ccc(Cl)cc1Cl)c1ccc2cccnc2c1O (stereo unspecified)	SUMO HTRF inh 91
Cc1[nH]n(-c2ccccc2)c(=O)c1/C=N/Nc1nncc(-c2ccccc2)n1	PHOSPHO1 inh 66.7
CCn1c(SCC(=O)N2CCN(c3ccc(Cl)cc3)CC2)nc2ccccc2c1=O	PHOSPHO1 inh 66
CCc1nnc(NC(=O)COC(=O)CN2C(=O)c3ccccc3C2=O)s1	none
Cc1nn(CCC(=O)NNC(=S)Nc2cccc(Cl)c2)c(C)c1[N+](=O)[O-]	none
CN(C)c1ccc(C2Nc3ccccc3C(=O)N2NS(C)(=O)=O)cc1 (stereo unspecified)	none (no result: HCV core dimer)
CCOCCCNC(=S)NCCNc1nc2c(C)cccc2cc1C#N	PHOSPHO1 inh 61
O=C(NCCCn1ccnc1)C(=O)NCC1OCCN1S(=O)(=O)c1ccc(F)cc1 (stereo unspecified)	IMP-1 inh 10
CN(CC(=O)Nc1ccc(Cl)c(C(F)(F)F)c1)C(=O)Cc1ccsc1	none (no result: VIM-2 inh, SUMO HTRF inh, IMP-1 inh, PHOSPHO1 inh, HCV NS3 hel inh)
COC(=O)COc1ccc(C2Nc3c(Cl)ccc(C(=O)O)c3C3C=CCC32)cc1 (stereo unspecified)	IMP-1 inh 12.2
Cc1ccc(S(=O)(=O)N2CCOC2CNC(=O)C(=O)NCC(C)C)cc1 (stereo unspecified)	PHOSPHO1 inh 62
O=C(NCC1CCCCC1)c1cc2ccccc2cc1O	none
O=C(COC(=O)Cc1ccc(S(=O)(=O)N2CCCCC2)s1)Nc1ccc2c(c1)OCO2	HCV core dimer 63
CC(C)C(=O)NC(=S)Nc1ccccc1C(=O)Nc1ccccc1	IMP-1 inh 19
Cc1ccc(NC(=O)NNC(=O)CN2C(=O)COc3ccccc32)cc1	none
Cc1nn2c(-c3ccc(F)cc3)ccnc2c1Br	none
CCC(CC)c1nnc(NC(=O)CN2C(=O)c3ccccc3C2=O)s1	none
CCCc1c(CC)c(=N)c2ccccc2n1C	IMP-1 inh 8.8
Cc1ccc(-n2c([C@@H]3C[C@H]3c3ccccc3)n[nH]c2=S)cc1	none
CC(C)(C)C1=Nn2c(nnc2-c2n[nH]c3c2CCC3)SC1	PHOSPHO1 inh 68
COc1ccccc1-n1cnnc1SCC(=O)N1CCN(C(=O)c2ccco2)CC1	none
O=C(O)C/C(=C\c1cccc(NC(=O)c2ccccc2Cl)c1)c1nc2ccccc2s1	none
CSc1nc(SC(C)C(=O)O)c2c3c(sc2n1)COC(C)(C)C3 (stereo unspecified)	none
CCOc1cc(C(=O)CSc2nnc(CNc3ccc(Cl)cc3)o2)ccc1NC(=O)CC	PHOSPHO1 inh 84.1
COc1ccc(CN(CCC(c2ccccc2)c2ccco2)C(=O)c2ccco2)cc1 (stereo unspecified)	none
COc1cccc2sc3ccc(C#CC4(N)CCCCC4)cc3c(=O)c12	VIM-2 inh 9.0
CC(C)(C)NC(=O)c1ccc2nsnc2c1	none
O=C(NCc1ccc(F)cc1F)Nc1cnccc1C(F)(F)F	none (no result: PHOSPHO1 inh)
